Measurements published in ChEMBL document CHEMBL2417369, “Synthesis and evaluation of heteroaryl substituted diazaspirocycles as scaffolds to probe the ATP-binding site of protein kinases” (Bioorg Med Chem, 2013).

What was measured:
[1] = molecular target: Protein kinase C (PKC) (Homo sapiens) (UniProt O94806+P41743+P17252+P05129+Q05655+P05771+Q05513+Q02156+P24723+Q15139+Q04759); assay: Inhibition of PKC (unknown origin) at 30 uM by microfluidic mobility shift assay relative to control
How it was run: (§1)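 Single-point screen in a 24-enzyme kinase panel using a microfluidic assay. Each compound was tested at […] with ATP at roughly the Km for each enzyme. The pan-AGC inhibitor H-89 served as an internal control on every plate.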

[2] = molecular target: T1, Aurora kinase A (Homo sapiens) (UniProt O14965); assay: Inhibition of AURA (unknown origin) at 30 uM by microfluidic mobility shift assay relative to control; how it was run: as §1
T1 sequence (whole entry): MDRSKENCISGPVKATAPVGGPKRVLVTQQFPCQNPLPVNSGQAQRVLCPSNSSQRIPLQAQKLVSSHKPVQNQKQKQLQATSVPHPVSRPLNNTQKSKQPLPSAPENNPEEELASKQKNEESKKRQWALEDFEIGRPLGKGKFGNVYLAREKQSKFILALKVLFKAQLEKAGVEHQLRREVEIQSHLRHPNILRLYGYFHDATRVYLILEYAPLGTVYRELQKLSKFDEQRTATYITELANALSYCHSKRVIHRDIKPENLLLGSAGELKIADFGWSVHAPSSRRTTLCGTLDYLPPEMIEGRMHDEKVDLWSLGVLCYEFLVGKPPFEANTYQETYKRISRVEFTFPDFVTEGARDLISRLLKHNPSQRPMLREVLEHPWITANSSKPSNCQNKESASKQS

[3] = molecular target: Ribosomal protein S6 kinase alpha-1 (Homo sapiens, UniProt Q15418); assay: Inhibition of RSK1 (unknown origin) at 30 uM by microfluidic mobility shift assay relative to control; how it was run: as §1
[4] = molecular target: Mitogen-activated protein kinase 14 (Homo sapiens) (UniProt Q16539); assay: Inhibition of p38alpha (unknown origin) at 30 uM by microfluidic mobility shift assay relative to control; how it was run: as §1
[5] = molecular target: Mitogen-activated protein kinase 1 (Homo sapiens, UniProt P28482); assay: Inhibition of ERK2 (unknown origin) at 30 uM by microfluidic mobility shift assay relative to control; how it was run: as §1
[6] = molecular target: Ribosomal protein S6 kinase alpha-5 (Homo sapiens, UniProt O75582); assay: Inhibition of MSK1 (unknown origin) at 30 uM by microfluidic mobility shift assay relative to control; how it was run: as §1
[7] = molecular target: Calcium/calmodulin-dependent protein kinase type II subunit beta (Homo sapiens) (UniProt Q13554); assay: Inhibition of CAMK2beta (unknown origin) at 30 uM by microfluidic mobility shift assay relative to control
How it was run: (§2)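 Single-point screen at 30 µM test compound across a 24-kinase panel in a microfluidic assay format. ATP was set near each enzyme's Km,[ATP]. […] The pan-AGC inhibitor H-89 served as an internal control on every assay plate.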

[8] = molecular target: T2, Serine/threonine-protein kinase Sgk2 (Homo sapiens) (UniProt Q9HBY8); assay: Inhibition of SGK2 (unknown origin) at 30 uM by microfluidic mobility shift assay relative to control
T2 sequence (whole entry): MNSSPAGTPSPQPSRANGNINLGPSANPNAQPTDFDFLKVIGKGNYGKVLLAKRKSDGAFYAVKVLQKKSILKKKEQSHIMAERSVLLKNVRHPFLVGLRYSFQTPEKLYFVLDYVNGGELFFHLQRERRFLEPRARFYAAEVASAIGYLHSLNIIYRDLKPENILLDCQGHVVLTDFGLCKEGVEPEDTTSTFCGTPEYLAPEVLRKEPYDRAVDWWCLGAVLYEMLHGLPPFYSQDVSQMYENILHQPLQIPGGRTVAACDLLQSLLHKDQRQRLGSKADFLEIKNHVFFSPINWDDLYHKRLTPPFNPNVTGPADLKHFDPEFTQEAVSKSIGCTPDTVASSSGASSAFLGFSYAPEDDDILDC
How it was run: (§3)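 Single-point screen against a 24-kinase panel in a commercial microfluidic assay format. Compounds were tested at 30 µM, with ATP at approximately the Km,[ATP] of each enzyme. H-89 was included on each assay plate as an internal control.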

[9] = molecular target: Serine/threonine-protein kinase MARK1 (Homo sapiens) (UniProt Q9P0L2); assay: Inhibition of MARK1 (unknown origin) at 30 uM by microfluidic mobility shift assay relative to control; how it was run: as §2
[10] = molecular target: Fibroblast growth factor receptor 1 (Homo sapiens) (UniProt P11362); assay: Inhibition of FGFR1 (unknown origin) at 30 uM by microfluidic mobility shift assay relative to control; how it was run: as §2
[11] = molecular target: T3, MAP kinase-activated protein kinase 5 (Homo sapiens) (UniProt Q8IW41); assay: Inhibition of PRAK (unknown origin) at 30 uM by microfluidic mobility shift assay relative to control; how it was run: as §3
T3 sequence (whole entry): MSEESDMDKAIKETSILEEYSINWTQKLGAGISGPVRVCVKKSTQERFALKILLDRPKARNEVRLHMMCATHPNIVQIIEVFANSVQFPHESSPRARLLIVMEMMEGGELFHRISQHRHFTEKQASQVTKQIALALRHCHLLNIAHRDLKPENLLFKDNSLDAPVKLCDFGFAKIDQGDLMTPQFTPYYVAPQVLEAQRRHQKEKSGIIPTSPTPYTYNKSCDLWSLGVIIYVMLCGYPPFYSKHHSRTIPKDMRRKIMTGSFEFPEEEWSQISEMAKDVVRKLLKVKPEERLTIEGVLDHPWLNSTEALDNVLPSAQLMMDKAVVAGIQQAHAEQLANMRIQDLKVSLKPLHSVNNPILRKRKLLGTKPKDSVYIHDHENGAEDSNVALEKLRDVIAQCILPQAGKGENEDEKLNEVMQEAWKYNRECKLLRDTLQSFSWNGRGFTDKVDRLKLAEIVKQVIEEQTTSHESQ

[12] = molecular target: MAP kinase-activated protein kinase 2 (Homo sapiens) (UniProt P49137); assay: Inhibition of MK2 (unknown origin) at 30 uM by microfluidic mobility shift assay relative to control; how it was run: as §1
[13] = molecular target: Tyrosine-protein kinase Lyn (Homo sapiens, UniProt P07948); assay: Inhibition of LYN (unknown origin) at 30 uM by microfluidic mobility shift assay relative to control; how it was run: as §1
[14] = molecular target: Proto-oncogene tyrosine-protein kinase Src (Homo sapiens, UniProt P12931); assay: Inhibition of SRC (unknown origin) at 30 uM by microfluidic mobility shift assay relative to control; how it was run: as §1
Sequence of Proto-oncogene tyrosine-protein kinase Src (P12931 2-536 limits assumed): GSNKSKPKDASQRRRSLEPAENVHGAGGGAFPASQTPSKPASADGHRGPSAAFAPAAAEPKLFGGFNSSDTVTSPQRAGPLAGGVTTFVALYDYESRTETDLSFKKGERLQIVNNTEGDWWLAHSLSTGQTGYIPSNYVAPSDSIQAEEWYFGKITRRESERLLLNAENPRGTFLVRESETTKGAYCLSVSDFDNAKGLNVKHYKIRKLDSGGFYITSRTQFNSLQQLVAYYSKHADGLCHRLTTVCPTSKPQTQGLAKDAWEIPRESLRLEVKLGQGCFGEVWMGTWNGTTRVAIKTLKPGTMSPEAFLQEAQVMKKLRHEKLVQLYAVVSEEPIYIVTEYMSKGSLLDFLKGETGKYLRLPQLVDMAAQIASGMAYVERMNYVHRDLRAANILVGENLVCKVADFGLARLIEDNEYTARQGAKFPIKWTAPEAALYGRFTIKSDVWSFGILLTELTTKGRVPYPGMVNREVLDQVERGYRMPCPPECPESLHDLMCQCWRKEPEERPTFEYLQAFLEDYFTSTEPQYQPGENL

Sequence of Fibroblast growth factor receptor 1 (Homo sapiens) (P11362 22-822 limits assumed): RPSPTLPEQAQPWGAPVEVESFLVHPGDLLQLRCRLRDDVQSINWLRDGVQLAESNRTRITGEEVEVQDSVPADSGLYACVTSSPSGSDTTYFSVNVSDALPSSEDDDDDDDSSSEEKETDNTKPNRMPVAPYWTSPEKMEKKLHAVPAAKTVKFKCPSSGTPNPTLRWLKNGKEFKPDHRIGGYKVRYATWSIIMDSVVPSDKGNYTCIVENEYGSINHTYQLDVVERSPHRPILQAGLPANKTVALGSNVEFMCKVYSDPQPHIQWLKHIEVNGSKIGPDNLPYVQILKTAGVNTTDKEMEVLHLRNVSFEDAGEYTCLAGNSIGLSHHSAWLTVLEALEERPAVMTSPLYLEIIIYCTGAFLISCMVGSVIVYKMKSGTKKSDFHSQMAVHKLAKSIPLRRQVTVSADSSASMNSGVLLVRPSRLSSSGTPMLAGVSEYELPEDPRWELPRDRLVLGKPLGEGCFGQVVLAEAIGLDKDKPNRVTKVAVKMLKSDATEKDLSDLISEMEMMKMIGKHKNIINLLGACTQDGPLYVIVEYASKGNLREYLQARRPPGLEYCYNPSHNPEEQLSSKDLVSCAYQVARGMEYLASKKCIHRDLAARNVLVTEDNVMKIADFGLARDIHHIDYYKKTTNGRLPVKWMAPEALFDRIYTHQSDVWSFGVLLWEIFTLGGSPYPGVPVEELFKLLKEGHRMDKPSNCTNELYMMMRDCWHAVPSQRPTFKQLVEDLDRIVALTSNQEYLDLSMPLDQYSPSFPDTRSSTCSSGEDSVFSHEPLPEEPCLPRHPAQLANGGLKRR
Sequence of Ribosomal protein S6 kinase alpha-1 (Q15418 whole entry): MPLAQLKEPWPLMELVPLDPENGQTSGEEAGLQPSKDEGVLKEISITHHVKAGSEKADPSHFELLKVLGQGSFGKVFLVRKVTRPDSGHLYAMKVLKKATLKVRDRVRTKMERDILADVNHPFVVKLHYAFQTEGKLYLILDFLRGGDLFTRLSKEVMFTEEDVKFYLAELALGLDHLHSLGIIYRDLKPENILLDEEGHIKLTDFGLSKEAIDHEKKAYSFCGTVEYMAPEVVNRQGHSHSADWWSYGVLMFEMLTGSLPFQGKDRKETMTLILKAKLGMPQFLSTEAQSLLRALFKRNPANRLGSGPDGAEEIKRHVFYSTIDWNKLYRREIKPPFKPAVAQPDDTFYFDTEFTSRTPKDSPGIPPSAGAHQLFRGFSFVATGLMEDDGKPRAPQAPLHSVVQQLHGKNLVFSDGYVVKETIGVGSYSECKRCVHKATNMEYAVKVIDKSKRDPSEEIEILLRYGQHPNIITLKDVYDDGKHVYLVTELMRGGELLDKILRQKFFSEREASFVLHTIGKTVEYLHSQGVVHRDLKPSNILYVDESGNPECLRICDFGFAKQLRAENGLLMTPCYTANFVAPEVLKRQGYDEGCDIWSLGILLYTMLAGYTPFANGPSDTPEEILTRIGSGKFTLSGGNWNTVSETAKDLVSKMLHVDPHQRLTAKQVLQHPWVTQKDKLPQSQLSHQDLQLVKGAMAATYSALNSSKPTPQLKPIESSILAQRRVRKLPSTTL
Sequence of MAP kinase-activated protein kinase 2 (Homo sapiens) (P49137 whole entry, looked up): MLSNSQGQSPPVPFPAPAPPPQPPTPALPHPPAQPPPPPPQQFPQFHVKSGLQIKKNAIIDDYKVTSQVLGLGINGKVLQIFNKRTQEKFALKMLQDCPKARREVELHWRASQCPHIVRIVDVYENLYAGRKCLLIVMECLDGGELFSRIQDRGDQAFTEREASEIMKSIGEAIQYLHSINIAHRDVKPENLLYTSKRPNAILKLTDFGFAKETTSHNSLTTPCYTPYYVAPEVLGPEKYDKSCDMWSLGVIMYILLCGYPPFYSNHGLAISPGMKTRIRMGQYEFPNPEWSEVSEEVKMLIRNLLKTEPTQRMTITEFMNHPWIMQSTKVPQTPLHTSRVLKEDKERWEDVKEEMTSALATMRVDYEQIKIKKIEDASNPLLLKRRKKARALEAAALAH
Sequence of Mitogen-activated protein kinase 14 (Homo sapiens) (Q16539 whole entry): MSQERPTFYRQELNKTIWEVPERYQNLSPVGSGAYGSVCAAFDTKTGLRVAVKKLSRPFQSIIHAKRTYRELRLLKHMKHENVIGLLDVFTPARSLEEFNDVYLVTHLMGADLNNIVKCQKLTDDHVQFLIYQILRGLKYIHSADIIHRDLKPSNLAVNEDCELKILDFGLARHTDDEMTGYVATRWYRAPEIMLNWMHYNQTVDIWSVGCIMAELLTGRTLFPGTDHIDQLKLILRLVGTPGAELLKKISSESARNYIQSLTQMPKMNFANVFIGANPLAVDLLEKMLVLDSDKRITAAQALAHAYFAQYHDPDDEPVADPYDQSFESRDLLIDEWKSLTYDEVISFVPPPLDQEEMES
Sequence of Calcium/calmodulin-dependent protein kinase type II subunit beta (Homo sapiens) (Q13554 whole entry): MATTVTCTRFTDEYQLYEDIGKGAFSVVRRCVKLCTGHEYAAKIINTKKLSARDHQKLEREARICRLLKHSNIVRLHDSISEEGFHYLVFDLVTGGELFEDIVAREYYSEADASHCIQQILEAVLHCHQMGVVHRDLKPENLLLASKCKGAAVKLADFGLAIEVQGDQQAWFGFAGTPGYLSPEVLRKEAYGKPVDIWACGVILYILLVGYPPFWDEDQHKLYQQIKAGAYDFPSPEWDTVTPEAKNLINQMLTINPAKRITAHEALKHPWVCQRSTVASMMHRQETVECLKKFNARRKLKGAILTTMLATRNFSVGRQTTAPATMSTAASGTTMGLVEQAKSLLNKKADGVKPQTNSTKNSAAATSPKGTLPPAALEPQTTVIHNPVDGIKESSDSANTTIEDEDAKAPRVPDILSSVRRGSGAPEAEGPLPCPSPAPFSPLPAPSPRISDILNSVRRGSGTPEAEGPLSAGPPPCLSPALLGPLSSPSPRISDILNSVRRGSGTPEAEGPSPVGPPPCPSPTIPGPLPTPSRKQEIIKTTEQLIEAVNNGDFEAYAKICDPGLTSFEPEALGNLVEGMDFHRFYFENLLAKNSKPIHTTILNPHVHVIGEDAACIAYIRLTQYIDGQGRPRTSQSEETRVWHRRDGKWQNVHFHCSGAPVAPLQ
Sequence of Mitogen-activated protein kinase 1 (P28482 whole entry): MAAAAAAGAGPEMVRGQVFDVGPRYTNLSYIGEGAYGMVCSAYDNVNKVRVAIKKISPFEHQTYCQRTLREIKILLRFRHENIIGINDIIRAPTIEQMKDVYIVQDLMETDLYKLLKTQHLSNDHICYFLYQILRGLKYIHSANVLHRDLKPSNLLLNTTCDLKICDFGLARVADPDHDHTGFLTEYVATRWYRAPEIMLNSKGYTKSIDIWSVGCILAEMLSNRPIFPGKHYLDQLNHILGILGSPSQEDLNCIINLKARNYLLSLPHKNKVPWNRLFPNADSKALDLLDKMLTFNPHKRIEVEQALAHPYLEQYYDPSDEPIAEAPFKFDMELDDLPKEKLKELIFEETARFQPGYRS
Sequence of Ribosomal protein S6 kinase alpha-5 (O75582 whole entry, looked up): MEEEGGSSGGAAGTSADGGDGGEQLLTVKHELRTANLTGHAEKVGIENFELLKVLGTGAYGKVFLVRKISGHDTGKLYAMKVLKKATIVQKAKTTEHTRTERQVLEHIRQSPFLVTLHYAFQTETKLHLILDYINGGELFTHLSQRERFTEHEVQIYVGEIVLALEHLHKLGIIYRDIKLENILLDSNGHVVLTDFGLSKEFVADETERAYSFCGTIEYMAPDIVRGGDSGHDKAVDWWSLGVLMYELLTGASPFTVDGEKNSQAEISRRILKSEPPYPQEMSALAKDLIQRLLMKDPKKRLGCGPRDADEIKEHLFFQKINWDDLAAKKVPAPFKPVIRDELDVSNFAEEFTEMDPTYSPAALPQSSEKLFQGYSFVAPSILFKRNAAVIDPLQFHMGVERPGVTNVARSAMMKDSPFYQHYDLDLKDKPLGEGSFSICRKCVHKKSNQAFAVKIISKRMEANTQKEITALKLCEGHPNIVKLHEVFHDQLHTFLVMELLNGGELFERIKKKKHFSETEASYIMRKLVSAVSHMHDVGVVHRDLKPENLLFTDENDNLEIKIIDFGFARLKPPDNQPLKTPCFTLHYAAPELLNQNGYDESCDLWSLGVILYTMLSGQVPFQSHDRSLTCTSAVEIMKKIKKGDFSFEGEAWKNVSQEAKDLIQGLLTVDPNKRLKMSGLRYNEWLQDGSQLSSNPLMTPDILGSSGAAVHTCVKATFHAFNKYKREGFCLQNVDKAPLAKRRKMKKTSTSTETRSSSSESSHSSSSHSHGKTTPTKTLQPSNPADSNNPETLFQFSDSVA

SMILES | inhibition [1] [%] | inhibition [2] [%] | inhibition [3] [%] | inhibition [4] [%] | inhibition [5] [%] | inhibition [6] [%] | inhibition [7] [%] | inhibition [8] [%] | inhibition [9] [%] | inhibition [10] [%] | inhibition [11] [%] | inhibition [12] [%] | inhibition [13] [%] | inhibition [14] [%]
c1ccc(CC2CCC3(CCN(c4ncnc5[nH]cnc45)CC3)NC2)cc1 (racemic) | 1 | 89 | 48 | 6 | 41 | 75 | 17 | 17 | 0 | 42 | 12 | 15 | 35 | 33
c1ccc(CC2CCNC3(CCN(c4ncnc5[nH]cnc45)CC3)C2)cc1 (racemic) | 0 | 64 | 90 | 10 | 74 | 100 | 29 | 59 | 99 | 44 | 8 | 3 | 53 | 64
c1nc(N2CCC3(CCNC3)CC2)c2nc[nH]c2n1 | 26 | 59 | 77 | 3 | 38 | 94 |  |  |  |  |  | 66 | 65 | 61
c1ccc(C2CCNC3(CCN(c4ncnc5[nH]cnc45)CC3)C2)cc1 (racemic) | 0 | 76 | 85 | 0 | 54 | 97 | 32 | 47 | 89 | 27 | 14 | 3 | 75 | 76
c1ccc(C2CCC3(CCN(c4ncnc5[nH]cnc45)CC3)NC2)cc1 (stereo unspecified) | 0 | 90 | 64 | 10 | 35 | 78 |  |  |  |  |  | 17 | 44 | 33
O=S(=O)(c1cccc2cnccc12)N1CCC2(CCCNC2)CC1 | 9 | 24 | 29 | 9 | 13 | 36 |  |  |  |  |  | 8 | 5 | 35
O=C(O)C1CCC2(CCN(c3ncnc4[nH]cnc34)CC2)NC1 (racemic) | 0 | 95 | 97 | 21 | 37 | 51 |  |  |  |  |  | 21 | 16 | 20
OC1CCNC2(CCN(c3ncnc4[nH]cnc34)CC2)C1 (racemic) | 0 | 63 | 40 | 4 | 32 | 93 |  |  |  |  |  | 8 | 39 | 22
c1nc(N2CCC3(CCCNC3)CC2)c2nc[nH]c2n1 | 41 | 67 | 81 | 0 | 50 | 98 |  |  |  |  |  | 74 | 70 | 70
